From PubChem BioAssay
V1aR counter: counter-screen for oxytocin receptor agonists: human V1a receptor agonists; activation, % at 3 µM; CHO-V1R cells, Fluo-8 calcium fluorescence, agonist mode; 0% DMSO, 100% 3 nM vasopressin; 0.25% of 320,000 active; AID 2797;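 active means activation above the mean activation of all tested compounds plus 3 SD, per screening run, cut at about 20% in these data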;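 further: signal is peak over basal fluorescence ratio across a 100 second FLIPR read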
OXTR potentiate: potentiators of human oxytocin receptor; activation, % at 3 µM; P30559; 0.061% of 320,000 active; CHO-OTR cells, Fluo-8 calcium fluorescence, potentiator mode; 0% = oxytocin EC15, 100% = EC100;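 active means activation above that plate's cutoff, the mean activation of tested compounds plus 3 SD, cut at about 6.6% in these data, passing the limit was not always enough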;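 further: 100% uses oxytocin at 75 nM as the full agonist control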
Target sequence (P30559 whole entry, looked up): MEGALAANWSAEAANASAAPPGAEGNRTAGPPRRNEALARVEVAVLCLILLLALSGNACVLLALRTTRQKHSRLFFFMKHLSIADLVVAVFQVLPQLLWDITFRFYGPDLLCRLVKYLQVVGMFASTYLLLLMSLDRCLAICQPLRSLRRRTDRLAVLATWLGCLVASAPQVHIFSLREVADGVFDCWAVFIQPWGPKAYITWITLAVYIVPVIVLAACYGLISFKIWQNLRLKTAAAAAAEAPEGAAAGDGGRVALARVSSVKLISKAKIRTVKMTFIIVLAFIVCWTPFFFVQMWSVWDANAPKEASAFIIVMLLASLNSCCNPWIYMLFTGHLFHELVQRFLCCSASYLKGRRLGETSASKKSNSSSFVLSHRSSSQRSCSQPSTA
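System: human OTR in CHO cells; Also added: sub-maximal oxytocin, roughly EC15; Timing: compound 6 min at room temperature before oxytocin, 100 s read; Technique: Fluo-8 intracellular calcium fluorescence, ex 470-495, em 515-575 nm; Controls: oxytocin EC15 low and EC100 high; Replication: singlicate.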
zfTRPN1 agonist: zebrafish TRPN1 (NompC) channel agonism; HEK293 zebrafish TRPN1-YFP, Fluo-8 calcium fluorescence; 100% = response to 87 µM carbachol; 0.18% of 220,000 active; activation, % at 3 µM;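 active means activation above its plate's cutoff, the mean activation of test wells on that plate plus 3 SD, cut at about 19% in these data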;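 further: 0% = DMSO alone and 100% = 87 µM carbachol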
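Assay system: Zebrafish TRPN1-YFP in HEK293 cells | Incubation: Dye loading 1 h at 37 °C, then 30 min room temperature | Measured by: Kinetic Fluo-8 fluorescence, ex 470-495, em 515-575 nm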
TRPML3 ag: agonists of human TRPML3 channel; HEK293 TRPML3-YFP, Fluo-8 calcium fluorescence; 100% = the carbachol control signal; Q8TDD5; activation, % at 3 µM; AID 1448; 0.29% of 220,000 active;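 active means activation above its plate's cutoff, the mean activation of the plate's test wells plus 3 SD, cut at about 12% in these data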;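 further: 0% = DMSO only wells and 100% = carbachol wells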
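system = HEK293 cells stably carrying human TRPML3-YFP | doses = one concentration, 3 µM nominal, 0.3% DMSO | timing = dye loading 1 h 37 °C then 30 min ambient, 125 s read | detection = Fluo-8 calcium dye fluorescence, ex 470-495, em 515-575 nm | benchmarks = high control carbachol 87 µM, low control DMSO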
OXTR agonist: activates the human oxytocin receptor | P30559 | CHO-OTR cells, Fluo-8 calcium fluorescence; normalized: DMSO 0%, oxytocin 100% | activation, % at 3 µM | 0.32% of 320,000 active | AID 2435;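 active means activation above the mean of all tested compounds plus 3 SD, cutoff set per screening run, cut at about 20% in these data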;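 further: peak over basal fluorescence ratio from a 100 s FLIPR kinetic read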
OXTR agonist cf: confirmation of human oxytocin receptor agonists. shares compounds with OXTR agonist. CHO-OTR cells, Fluo-8 calcium fluorescence, agonist. activation, % at 3 µM. 20% of 390 active. AID 434963;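 active means mean activation above about 20% derived from the earlier single-dose screen, limit read from the data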;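 further: peak over minimum fluorescence ratio per well during a 100 second FLIPR read; 0% = DMSO alone and 100% = oxytocin high control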
V1aR counter 3x: activates V1a receptor in oxytocin agonist counter-screen | activation, % at 3 µM | shares compounds with OXTR agonist | 10% of 390 active | CHO-V1R cells, Fluo-8 calcium fluorescence;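 active means mean activation over triplicate exceeds the hit threshold set in the earlier primary screen, cut at about 20% in these data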;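 further: peak over basal fluorescence ratio within a 100 second read; 0% = DMSO alone and 100% = 3 nM vasopressin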
OXTR pot cf: confirmation of human oxytocin receptor potentiators; shares compounds with OXTR potentiate; CHO-OTR cells, Fluo-8 calcium fluorescence, potentiation; scaled from low-dose to maximal oxytocin; activation, % at 3 µM; 180 tested, under 10 active; AID 434985;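 active means mean percent activation over triplicates above a cutoff set from solvent-only control plates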;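 further: compounds tested in the presence of an EC15 dose of oxytocin; 0% = EC15 oxytocin with DMSO and 100% = EC100 oxytocin with DMSO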
* marks the source's active call; other numbers are inactive results; · = not tested or not shown. An excerpt weighted towards active compounds, which were near 0.58% of everything screened.

SMILES	V1aR counter	OXTR potentiate	zfTRPN1 agonist	TRPML3 ag	OXTR agonist	OXTR agonist cf	V1aR counter 3x	others
CC(=O)Nc1ccc(NC(=O)COC(=O)C2(c3ccc(Cl)cc3)CCCC2)cc1	17.6	-10.7	11.3	3.7	19.8*	12.7	11.9
CCCCNC(=O)CCCn1c(=S)[nH]c2cc3c(cc2c1=O)OCO3	-2.0	-2.3	0.6	0.7	22.0*	-1.0	-0.3
Cc1cccc2sc(NC(=O)CCNS(=O)(=O)c3cccc4nonc34)nc12	13.1	-11.7	3.5	1.4	20.1*	3.8	3.4
N=C1/C(=C/c2coc3ccccc3c2=O)C(=O)N=C2SC(c3ccco3)=NN12	4.9	2.4	15.4	6.4	10.9	·	·
CCOc1ccc(/C=C/C2=Cc3c(sc(NC(=O)CSc4n[nH]c(N)n4)c3C#N)C(C)(C)C2)cc1	9.3	2.3	7.2	3.1	26.5*	12.5	6.5
O=C(O)c1ccc(N/N=C/c2ccc(-c3ccccc3Cl)o2)cc1	11.6	-23.2	0.8	0.1	23.1*	7.8	4.8
COc1cc(SC)ccc1C(=O)NCCCOC(C)C	0.5	11.3*	-1.2	0.2	-0.3	·	·	OXTR pot cf=-6.8
CC(=O)c1c(C)[nH]c(C(=O)CN2C(=O)NC(C)(c3ccc(C)cc3)C2=O)c1C (stereo unspecified)	19.9	-12.7	16.9	6.6	20.4*	25.7*	16.8
CC(=Nc1ccc(O)cc1)c1sc2ccccc2c1O	7.2	-12.3	1.6	1.8	8.3	·	·
O=C1CCCN1S(=O)(=O)c1ccc(F)cc1	0.2	-10.1	·	·	-0.5	·	·
CC1C/C(=C/c2ccco2)C(=O)/C(=C/c2ccco2)C1 (stereo unspecified)	5.7	-7.5	0.4	0.2	24.3*	6.2	5.3
CCOc1ccc(C(=O)CCC(=O)NCC(=O)Nc2c(C)cccc2C)cc1	-0.8	-1.3	·	·	-1.6	·	·
CC1CCCC(NC(=O)CSc2n[nH]c(=O)n2Cc2ccccc2)C1C (stereo unspecified)	1.5	10.0	·	·	1.2	·	·
CN1CCCN(S(=O)(=O)c2ccc3ccccc3c2)CC1	-0.6	-3.6	·	·	-0.6	·	·
CC(=O)n1cc([C@H]2C=C(C(N)=O)O[C@@H](OCc3ccc(CO)cc3)C2)c2ccccc21	16.9	-16.1	·	·	19.7*	18.7	13.3
COc1cc(Nc2cc(C)nc3ncnn23)cc(OC)c1OC	0.5	6.3	0.0	0.3	0.8	·	·
COc1ccc(C(=O)OCC(=O)c2ccc[nH]2)c(OC)c1	-0.3	-5.9	·	·	1.6	·	·
CN(C)S(=O)(=O)c1ccc(C(=O)Nc2ccn(C)n2)cc1	-0.4	-1.0	·	·	0.4	·	·
Cc1cccc(OCC(O)Cn2c(=N)n(Cc3ccccc3)c3ccccc32)c1 (stereo unspecified)	17.9	-12.6	-0.7	-1.2	30.9*	7.4	6.2
O=C(Nc1ccc(NS(=O)(=O)c2ccccc2)cc1)c1ccccc1Cl	3.9	-5.2	·	·	6.6	·	·
Cc1nc2ccccc2n2c(O)c(CC(=O)O)cc12	15.5	2.1	0.0	1.2	24.4*	0.9	2.3
Cc1ccc(S(=O)(=O)Nc2cccc(C(=O)NC3CCN(Cc4ccccc4)CC3)c2)cc1F	2.0	-17.6	·	·	1.9	·	·
CCc1ccccc1OC[C@@H](O)CN[C@H]1CCCc2ccccc21	14.0	-18.7	·	·	22.3*	10.5	7.3
N#Cc1ccc(NC(=O)COC(=O)c2cccnc2Cl)cc1	4.0	-6.3	·	·	2.1	·	·
Cc1cc(C)c(NC(=O)CN(C)C(C)C(=O)N2CCc3ccccc32)c(C)c1 (stereo unspecified)	0.5	-8.2	·	·	-2.5	·	·
SMILES	V1aR counter	OXTR potentiate	zfTRPN1 agonist	TRPML3 ag	OXTR agonist	OXTR agonist cf	V1aR counter 3x	others
CN(/N=C/c1ccc(-c2ccc([N+](=O)[O-])cc2)o1)c1ccccc1	17.6	-15.2	·	·	22.6*	96.2*	100.0*
Cc1cccn2cc(CNC(=O)c3ccc(Br)o3)nc12	0.4	12.3*	-0.4	-0.3	-0.7	·	·	OXTR pot cf=-3.4
C[C@H](CCC(=O)O)[C@H]1CC[C@H]2[C@@H]3[C@H](O)C[C@@H]4C[C@H](O)CC[C@]4(C)[C@H]3CC[C@]12C	1.7	-13.9	·	·	2.0	·	·
Cc1ccc(NC(=O)C2=C(c3ccccc3)S(=O)(=O)CCS2(=O)=O)cc1	0.2	-2.4	3.4	2.9	2.0	·	·
CC1CN(c2ccc([N+](=O)[O-])c(NCCOc3ccccc3)c2)CC(C)N1 (stereo unspecified)	7.2	-15.2	·	·	24.2*	3.6	3.7
Cc1cc(C)n(CC(=O)NNC(=O)COc2ccc(Br)cc2F)n1	1.7	-4.1	·	·	1.4	·	·
Cc1nnc(SCc2nnc(-c3ccccc3Br)o2)s1	-0.5	-3.8	0.2	1.0	1.0	·	·
CCOC(=O)[C@H]1[C@H]2COc3ccccc3[C@@H]2N2C(=O)CNC(=O)[C@@]12C	0.4	-6.7	·	·	1.5	·	·
O=C(NCc1ccco1)c1ccccc1NS(=O)(=O)c1ccc(Cl)s1	8.1	-9.4	2.1	2.5	12.2	·	·
CCOc1ccc(OCC)c(Nc2cc(C)nc3ncnn23)c1	-0.4	16.3*	0.0	-0.7	-0.7	·	·	OXTR pot cf=-6.9
Cc1ccccc1OCCNc1cc(N2CC(C)NC(C)C2)ccc1[N+](=O)[O-] (stereo unspecified)	14.4	-7.4	7.2	2.6	20.3*	13.1	4.6
O=C(Nc1ccc([N+](=O)[O-])cc1Cl)c1cc(Cl)ccc1O	13.2	-18.3	·	·	20.6*	15.3	12.5
CC(C)C[C@@H](CNC(=O)OC(C)(C)C)NC(=O)c1nc[nH]c1C(=O)N[C@@H](CC(C)C)C(=O)CNC[C@H](CC(C)C)NC(=O)c1nc[nH]c1C(=O)N[C@@H](Cc1c[nH]c2ccccc12)C(=O)OC(C)(C)C	0.9	-0.9	·	·	-0.4	·	·
COc1ccc(S(=O)(=O)/N=C2/C=CC(=O)C(C)=C2C)cc1	-0.5	-7.7	0.4	0.2	-1.4	·	·
COc1ccccc1N(Cc1ccccc1)S(=O)(=O)c1cccc(C(=O)N2CCCCC2)c1	1.0	-5.5	·	·	-1.3	·	·
Cc1cc(SCC(=O)OCC(=O)N(C)C2CCS(=O)(=O)C2)c(C)cc1Br (stereo unspecified)	12.7	-17.7	·	·	21.1*	3.8	6.1
Cc1nc(SCC(=O)Nc2c(C)nn(C)c2C)c2cnn(-c3ccccc3)c2n1	6.2	-16.9	1.4	0.1	22.9*	7.0	8.2
CCn1c2ccccc2c2cc(CNCc3ccc(OC)cc3OC)ccc21	4.7	-12.2	-0.2	1.2	23.2*	5.3	2.1
